Measured values reported in ChEMBL document CHEMBL3045749, “Antifeedant and insecticide properties of a limonoid from Melia azedarach (Meliaceae) with potential use for pest management” (2003).
The source made the active and inactive calls. The rule behind the calls is not given here.

Key:
Epilachna [1] = assay: Antifeedant activity against third-instar larval stage of Epilachna paenulata infested cucurbita maxima leaves assessed as decrease in food consumption at 0.25 to 4 ug/cm2 measured after 24 hr by no choice leaf disk assay relative to untreated control; type: functional, organism-based
In short: (§1)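 No-choice test: four third-instar E. paenulata larvae per Petri dish fed C. maxima leaves (renewed every 48 h) with known amounts of compound or solvent applied by syringe. Six replicates per treatment, plus unfed starved controls. Leaf consumption, body weight and mortality recorded every 24 h.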

Epilachna [2] = assay: Antifeedant activity against third-instar larval stage of Epilachna paenulata infested cucurbita maxima leaves assessed as increase in larval mortality measured at 96 hr by no choice leaf disk assay; type: functional
In short: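 Same no-choice setup (four third-instar larvae per dish, treated C. maxima leaves renewed every 48 h, six replicates, mortality scored every 24 h). LD50 derived by probit analysis of mortality at 96 h.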

Epilachna [3] = assay: Antifeedant activity against third-instar larval stage of Epilachna paenulata infested cucurbita maxima leaves assessed as decrease in food consumption at 0.25 to 4 ug/cm2 measured after 6 days by no choice leaf disk assay relative to untreated control; type: functional, organism-based; in short: as §1
Epilachna [4] = assay: Antifeedant activity against third-instar larval stage of Epilachna paenulata infested cucurbita maxima leaves assessed as feeding reduction after 24 hr by leaf disk choice assay; type: functional
In short: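 Leaf-disk choice test: two C. maxima seedling cotyledons in a Petri dish under a glass disk with two 1 cm² holes. One third-instar larva placed equidistant from treated and solvent-control disks, fed 24 h. Area eaten estimated visually by quarters, always by the same operator. AI% = (1 − T/C) × 100; Wilcoxon signed paired rank test, α = 0.05.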

Epilachna [5] = assay: Antifeedant activity against third-instar larval stage of Epilachna paenulata infested cucurbita maxima leaves assessed as decrease in food consumption at 0.25 to 4 ug/cm2 measured after 48 hr by no choice leaf disk assay relative to untreated control; type: functional, organism-based; in short: as §1
Epilachna [6] = assay: Antifeedant activity against third-instar larval stage of Epilachna paenulata infested cucurbita maxima leaves assessed as decrease in larval weight gain at 1 to 4 ug/cm2 measured after 96 hr by no choice leaf disk assay relative to untreated control; type: functional, organism-based; in short: as §1
Epilachna [7] = assay: Antifeedant activity against third-instar larval stage of Epilachna paenulata infested cucurbita maxima leaves assessed as decrease in larval weight gain at 0.25 to 4 ug/cm2 measured after 144 hr by no choice leaf disk assay relative to untreated control; type: functional, organism-based; in short: as §1
Epilachna [8] = assay: Antifeedant activity against third-instar larval stage of Epilachna paenulata infested cucurbita maxima leaves assessed as larval mortality at 0.25 to 4 ug/cm2 measured after 24 hr by no choice leaf disk assay relative to untreated control; type: functional; in short: as §1

Compound	Activity (Epilachna [1])	LD50 (Epilachna [2]) [microg/cm2]	Activity (Epilachna [3])	ED50 (Epilachna [4]) [microg/cm2]	Activity (Epilachna [5])	Activity (Epilachna [6])	Activity (Epilachna [7])	mortality (Epilachna [8]) [%]
C/C=C(\C)C(=O)O[C@H]1C[C@@H](OC(C)=O)[C@@]2(C(=O)OC)CO[C@H]3[C@@H](O)[C@@](C)([C@]45O[C@@]4(C)[C@@H]4C[C@H]5O[C@@H]5OC=C[C@@]54O)[C@H]4[C@]1(CO[C@]4(O)C(=O)OC)[C@@H]32 [AZADIRACHTIN A]	inactive	1.24	Active	0.72	Active	–	–	–
CC(=O)O[C@@H]1C[C@H](O)[C@@]23COC(O)[C@]1(C)[C@@H]2C[C@@H](O)[C@]1(C)[C@@H]3[C@H](O)C(=O)[C@@]2(C)[C@H](c3ccoc3)C[C@H]3O[C@@]312 (stereo partly drawn) [MELIARTENIN]	Active	0.76	Active	0.8	–	Active	Active	20
CC(=O)O[C@@H]1C[C@H](O)[C@@]23CO[C@@H](O)[C@]1(C)[C@@H]2C[C@@H](O)[C@]1(C)[C@@H]3C(=O)[C@H](OC(C)=O)[C@@]2(C)[C@H](c3ccoc3)C[C@H]3O[C@]321 [TOOSENDANIN]	–	–	–	3.69	–	–	–	–
